Assay results published in ChEMBL document CHEMBL2321850, “Fragment-based discovery of 8-hydroxyquinoline inhibitors of the HIV-1 integrase-lens epithelium-derived growth factor/p75 (IN-LEDGF/p75) interaction” (J Med Chem, 2013).

Key:
[1] = system: LNCaP; assay: Cytotoxicity against human LNCAP cells assessed as inhibition of cell proliferation after 72 hrs by MTT assay; assay type: cell-based
[2] = system: MT4; assay: Cytotoxicity against human MT4 cells assessed as cell viability after 72 hrs by MTT assay; assay type: cell-based; conditions: mt4, 72 h
Method in brief: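 MT-4 cells exposed to fivefold serial dilutions of compound run in parallel with the antiviral MTT cytopathic-effect assay; CC50 taken as the concentration killing 50% of MT-4 cells.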

[3] = system: Human immunodeficiency virus 1; assay: Inhibition of HIV-1 FLAG-6x-His-tagged integrase interaction to FLAG-tagged LEDGF/p75 at 10 uM preincubated for 30 mins prior to LEDGF/p75 addition measured after 60 mins by quenching assay
[4] = target: T1, Human immunodeficiency virus type 1 integrase (Human immunodeficiency virus 1, UniProt Q7ZJM1); assay: Inhibition of HIV-1 integrase 3'-processing activity
T1 sequence (Q7ZJM1 whole entry): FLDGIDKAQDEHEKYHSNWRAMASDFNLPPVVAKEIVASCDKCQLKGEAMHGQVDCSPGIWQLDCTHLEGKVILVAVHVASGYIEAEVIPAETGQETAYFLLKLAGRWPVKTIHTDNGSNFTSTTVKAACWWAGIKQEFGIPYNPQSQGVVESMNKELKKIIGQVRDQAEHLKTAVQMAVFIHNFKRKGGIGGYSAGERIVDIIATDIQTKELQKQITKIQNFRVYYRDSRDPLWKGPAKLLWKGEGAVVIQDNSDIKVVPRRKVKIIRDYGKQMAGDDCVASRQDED

[5] = Inhibition of HIV-1 His6-tagged integrase interaction to FLAG-tagged LEDGF/p75 preincubated for 30 mins prior to LEDGF/p75 addition measured after 60 mins by alphascreen assay; design: species or system Human immunodeficiency virus 1
Method in brief: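 His6-tagged IN (300 nM final) preincubated with compound (20 µM final) 30 min at 4 °C, then FLAG-LEDGF/p75 (300 nM final) added for 60 min at 4 °C; Ni-chelate donor and anti-FLAG acceptor beads (20 µg/mL each) added, 1 h at 30 °C, light-protected; acceptor-bead emission read.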

[6] = target: T1, Human immunodeficiency virus type 1 integrase; assay: Inhibition of HIV-1 integrase strand transfer activity
[7] = system: Human immunodeficiency virus; assay: Antiviral activity against HIV infected human MT4 cells assessed as decrease of virus-induced cytopathic effect after 72 hrs by MTT assay; assay type: functional, organism-based; conditions: Human immunodeficiency virus 1, MT4, 72 h
Method in brief: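 MT-4 cells infected with 100 to 300 CCID50 of HIV (CCID50 from virus-stock titration on MT-4) in presence of fivefold serial compound dilutions; protection from viral cytopathic effect read by MTT; EC50 = concentration giving 50% protection. CC50 in MT-4 cells measured in parallel.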

[8] = Selectivity index, ratio of CC50 for human MT4 cells to EC50 for HIV infected human MT4 cells; assay type: toxicity, cell-based; conditions: MT4 cells (CC50) and HIV-infected MT4 cells (EC50)
Method in brief: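 MT-4 cells infected with 100 to 300 CCID50 of HIV in the presence of fivefold serial compound dilutions. Protection against virus-induced cytopathic effect was read by MTT to give EC50. CC50 came from parallel MTT viability testing of uninfected MT-4 cells. Selectivity index was calculated as CC50/EC50.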

Row | SMILES | CC50 [1] [µM] | CC50 [2] [µM] | inhibition [3] [%] | IC50 [4] [µM] | IC50 [5] [µM] | IC50 [6] [µM] | EC50 [7] [µM] | selectivity ratio [8]
1 | Oc1ccc(CN2CCN(c3ccccn3)CC2)c2cccnc12 | > 10 | 9 | < 50 | > 20 | 1.9 | > 20 | > 9 | –
2 | CCC(=O)NC(c1ccc(OC)c(OC)c1)c1cc(Cl)c2cccnc2c1O (stereo not given) | 3 | – | < 50 | > 20 | 4 | > 20 | – | –
3 | CCN1CCN(Cc2ccc(O)c3ncccc23)CC1 | > 10 | 42 | < 50 | > 20 | 1.2 | > 20 | > 42 | –
4 | CCC(=O)NC(c1ccc(OC)cc1)c1cc([N+](=O)[O-])c2cccnc2c1O (stereo not given) | > 10 | 10 | < 50 | > 20 | 2.6 | > 20 | > 10 | –
5 | Cc1cccc(NCc2ccc(O)c3ncccc23)c1C | > 10 | 13 | < 50 | > 20 | 3 | > 20 | > 13 | –
6 | COc1ccc(C(NC(C)=O)c2cc([N+](=O)[O-])c3cccnc3c2O)cc1OC (stereo not given) | > 10 | 42 | < 50 | > 20 | 3.9 | > 20 | > 42 | –
7 | Oc1ccc(CNc2ccccc2F)c2cccnc12 | > 10 | 9 | < 50 | > 20 | 3.7 | > 20 | > 9 | –
8 | CCCC(=O)NC(c1ccccc1)c1ccc2cccnc2c1O (stereo not given) | 0.68 | – | < 50 | > 20 | 1.4 | > 20 | – | –
9 | CCC(=O)NC(c1cccs1)c1cc([N+](=O)[O-])c2cccnc2c1O (stereo not given) | 5 | – | < 50 | > 20 | 3.5 | > 20 | – | –
10 | Cc1ccc(NCc2ccc(O)c3ncccc23)cc1 | > 10 | 36.5 | < 50 | > 20 | 3.3 | > 20 | 15.4 | 2
